Assay type in all cases: functional
A short description of assay [1]: Cytotoxicity against human Medulloblastoma cells after 3 days by MTT assay. The conditions noted are these: Medulloblastoma cell, 72 h, read-out: ED50 (the source's name). A digest of the protocol: (§1)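 Cells grown in RPMI-1640 and seeded in 96-well plates for 4 h before samples were added at four concentrations. Incubation at 37 °C for 3 days, then MTT added for 5 h. Medium removed, formazan dissolved in DMSO with 10 min shaking, absorbance read at 550 nm. ED50 reported in µg/mL.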
In general terms: Tetrazolium assays rely on reduction of a dye to a coloured formazan, in cell work by metabolically active cells.

For another assay, the system named is DLD-1. The experiment in a line: Cytotoxicity against human DLD1 cells after 3 days by MTT assay. The conditions noted are these: DLD-1, 72 h, read-out: ED50 (the source's name). A digest of the protocol:
as §1

A further assay relates to A549. The experiment in a line: Cytotoxicity against human A549 cells after 3 days by MTT assay. To be noted: A549, 72 h, read-out: ED50 (the source's name). A digest of the protocol: as §1
The next assay relates to MCF7. The experiment in a line: Cytotoxicity against human MCF7 cells after 3 days by MTT assay. The conditions noted are these: MCF7, 72 h, read-out: ED50 (the source's name). A digest of the protocol: as §1
Another assay deals with HeLa. The experiment in a line: Cytotoxicity against human HeLa cells after 3 days by MTT assay. To be noted: 72 h, read-out: ED50 (the source's name). A digest of the protocol: as §1
Another assay has as its system KB. Description: Cytotoxicity against human KB cells after 3 days by MTT assay. To be noted: 72 h, read-out: ED50 (the source's name). A digest of the protocol: as §1

≈ marks a conversion by molar mass, not a printed value. Some results are limits rather than exact numbers.

On to `COc1cc(/C=C/C(=O)OC[C@H]2O[C@@](COC(=O)/C=C/c3ccc(O)cc3)(O[C@H]3O[C@H](COC(C)=O)[C@@H](O)[C@H](O)[C@H]3O)[C@@H](OC(=O)/C=C/c3ccc(O)c(OC)c3)[C@@H]2O)ccc1O` [SMILASIDE E], for which the EC50 is 12.2 µg/mL (≈ 13.8 µM) in assay [1]; 4.5 µg/mL (≈ 5.1 µM) with DLD-1; 12.4 µg/mL (≈ 14 µM) in the assay on A549; 13 µg/mL (≈ 14.7 µM) with MCF7; 5.1 µg/mL (≈ 5.78 µM) in the assay with HeLa; 5.5 µg/mL (≈ 6.23 µM) with KB.
Turning to `COc1cc(/C=C/C(=O)OC[C@H]2O[C@@](COC(=O)/C=C/c3ccc(O)cc3)(O[C@H]3O[C@H](COC(C)=O)[C@@H](O)[C@H](O)[C@H]3OC(C)=O)[C@@H](OC(=O)/C=C/c3ccc(O)cc3)[C@@H]2O)ccc1O` [SMILASIDE F], the EC50 was over 20 µg/mL in assay [1]; 5 µg/mL (≈ 5.59 µM) in the assay on DLD-1; over 20 µg/mL in the assay on A549; 13 µg/mL (≈ 14.5 µM) in the assay on MCF7; 8.3 µg/mL (≈ 9.28 µM) in the assay with HeLa; 9 µg/mL (≈ 10.1 µM) with KB.
For `COc1cc(/C=C/C(=O)OC[C@H]2O[C@@](COC(=O)/C=C/c3ccc(O)cc3)(O[C@H]3O[C@H](CO)[C@@H](O)[C@H](O)[C@H]3O)[C@@H](OC(=O)/C=C/c3ccc(O)c(OC)c3)[C@@H]2O)ccc1O` [SMILASIDE C], the EC50 (in assay [1]; in the assay with DLD-1; in the assay on A549; with MCF7; in the assay on HeLa; in the assay with KB) was over 20 µg/mL in each case.
For `COc1cc(/C=C/C(=O)OC[C@H]2O[C@@](COC(=O)/C=C/c3ccc(O)cc3)(O[C@H]3O[C@H](CO)[C@@H](O)[C@H](O)[C@H]3O)[C@@H](OC(=O)/C=C/c3ccc(O)c(OC)c3)[C@@H]2OC(C)=O)ccc1O` [SMILASIDE D], the EC50 is 11.9 µg/mL (≈ 13.5 µM) in assay [1]; 2.7 µg/mL (≈ 3.06 µM) in the assay with DLD-1; 8.4 µg/mL (≈ 9.51 µM) with A549; over 20 µg/mL in the assay on MCF7; 7.3 µg/mL (≈ 8.27 µM) with HeLa; 13 µg/mL (≈ 14.7 µM) with KB.
Take `COc1cccc2c1C(=O)c1c(O)c3c(c(O)c1C2=O)C[C@@](O)(C(=O)CO)C[C@@H]3O[C@H]1C[C@H](N)[C@H](O)[C@H](C)O1` [DOXORUBICIN]: the EC50 (in assay [1]; in the assay on DLD-1; with A549; in the assay on MCF7; in the assay with HeLa; in the assay on KB) was 0.1 µg/mL (≈ 0.184 µM) in each case.
For `COc1cc(/C=C/C(=O)OC[C@H]2O[C@@](CO)(O[C@H]3O[C@H](CO)[C@@H](O)[C@H](O)[C@H]3OC(C)=O)[C@@H](OC(=O)/C=C/c3ccc(O)c(OC)c3)[C@@H]2O)ccc1O` [SMILASIDE B], the EC50 is 9.4 µg/mL (≈ 12.8 µM) in assay [1]; over 20 µg/mL with DLD-1; 12 µg/mL (≈ 16.3 µM) in the assay on A549; 10.3 µg/mL (≈ 14 µM) with MCF7; over 20 µg/mL with HeLa; over 20 µg/mL with KB.
In the case of `COc1cc(/C=C/C(=O)OC[C@H]2O[C@@](CO)(O[C@H]3O[C@H](COC(C)=O)[C@@H](OC(C)=O)[C@H](O)[C@H]3O)[C@@H](OC(=O)/C=C/c3ccc(O)c(OC)c3)[C@@H]2O)ccc1O` [SMILASIDE A], the EC50 was found to be 11.3 µg/mL (≈ 14.5 µM) in assay [1]; 11.6 µg/mL (≈ 14.9 µM) with DLD-1; 7.1 µg/mL (≈ 9.12 µM) in the assay on A549; 10.8 µg/mL (≈ 13.9 µM) in the assay with MCF7; 8.9 µg/mL (≈ 11.4 µM) in the assay with HeLa; 11.2 µg/mL (≈ 14.4 µM) in the assay on KB.

These data come from ChEMBL document CHEMBL1151263, “Cytotoxic phenylpropanoid glycosides from the stems of Smilax china” (2005).
